A selection: hits, their analogues and other compounds. The true share with any hit is near 3.8%.
T cell modulator: T cell immune modulation candidate | response (vesicle binding), % at 7 µM | 2C CD8+ T cell-vesicle binding, flow cytometry; active compounds read low | AID 2052 | actives 0.068% (n = 330,000);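 active = response, share of CD8 T cells binding vesicles, and their 90th percentile fluorescence all below set limits, cut at about 80% in these data, passing the limit was not always enough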;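 note: values below 100% mean blocked vesicle binding to the CD8+ T cells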
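System: murine 2C transgenic CD8+ T lymphocytes; also added: QL9-loaded Drosophila micro-vesicles; times: binding 1.5 h at 37 °C; measured by: flow cytometry, PE anti-B7-1 (FL2) versus Alexa647 anti-CD8 (FL8), PFA-fixed; control set: Peptide-free naked vesicles (low) and QL9 vesicles with 0.7% DMSO vehicle (high)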
rCAG RNA binder: molecules binding r(CAG) RNA repeats. actives 1.3% (n = 370,000). r(CAG) RNA repeat, TO-PRO-1 dye displacement fluorescence. inhibition, % at 3 µM;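 active = inhibition above the plate cutoff, the mean of all test compounds on that plate plus 3 SD, cut at about 35% in these data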;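 note: 0% = DMSO alone and 100% = 100 µM mitoxantrone as full dye displacement; higher means more dye released from RNA so lower well fluorescence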
B2AR ag: agonists of human beta-2 adrenergic receptor inducing internalization | Am2.2-beta2AR cells, FAP receptor internalization, flow cytometry | response, % (no concentration beside the values) | P07550 | actives 0.43% (n = 340,000);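 active = response above a set limit, near 3 SD of response in nonfluorescent compounds, cut at about 42% in these data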
Target sequence (P07550 whole entry, looked up): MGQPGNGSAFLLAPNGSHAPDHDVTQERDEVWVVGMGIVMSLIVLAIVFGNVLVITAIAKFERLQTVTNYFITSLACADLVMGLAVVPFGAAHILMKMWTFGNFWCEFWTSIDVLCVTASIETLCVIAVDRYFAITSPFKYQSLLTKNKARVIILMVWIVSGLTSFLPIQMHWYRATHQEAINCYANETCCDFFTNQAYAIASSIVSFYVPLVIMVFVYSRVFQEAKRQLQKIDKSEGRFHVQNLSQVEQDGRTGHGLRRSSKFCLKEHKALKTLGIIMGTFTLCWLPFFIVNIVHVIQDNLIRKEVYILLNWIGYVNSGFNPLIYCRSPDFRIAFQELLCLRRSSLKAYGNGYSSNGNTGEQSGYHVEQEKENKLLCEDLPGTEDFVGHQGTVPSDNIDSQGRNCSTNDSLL
MPTP inh: permeability transition pore inhibition; isolated mouse mitochondria, Ca2+ swelling absorbance, 30 min; inhibition, % at 10 µM; actives 1.4% (n = 360,000);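 active = inhibition of 50% or more, scaled per plate between neutral and stimulator controls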;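 note: 0% = DMSO wells given calcium and 100% = 1 mM EGTA wells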
Granule exo inh: lytic granule exocytosis inhibition | inhibition, % at 10 µM | TALL-104 LAMP-1 surface exposure, flow cytometry; cells stimulated with thapsigargin and PMA | AID 651702 | actives 0.66% (n = 360,000);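 active = inhibition above about 55%, limit read from the data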
V-ATPase pH: alters yeast V-ATPase proton transport; response, % at 10 µM; actives 0.37% (n = 350,000); S. cerevisiae, pHLuorin cytosolic pH fluorescence; in the data active = response mostly above about 7.3%, no sharp cut-off; inactive = mostly below about 5.4%; note: actives read high
Rh123 counter: membrane potential counter-screen of mitochondrial pore inhibitors | shares compounds with MPTP inh | AID 624504 | isolated mitochondria, Rhodamine 123 fluorescence | inhibition, % at 10 µM | actives 78% (n = 5,000); in the data active = inhibition above about 22%;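 note: 0% = DMSO vehicle and 100% = positive control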
MPTP abs DR: dose response confirmation of mitochondrial permeability transition pore inhibitors; IC50, µM; AID 651561; isolated mitochondria swelling, absorbance; shares compounds with MPTP inh; actives 58% (n = 780); in the data active = IC50 below about 20 µM
MPTP counter DR: MPTP inhibitor counter-screen activity, dose response; shares compounds with MPTP inh; isolated mitochondria counterscreen, fluorescence read-out; IC50, µM; actives 49% (n = 780); AID 651564; in the data active = IC50 below about 80 µM
Active calls of the source: *; i = inactive; / = no result given; ! = a repeat was not active.

SMILES	T cell modulator	rCAG RNA binder	B2AR ag	MPTP inh	Granule exo inh	V-ATPase pH	Rh123 counter	others
CCOC(=O)c1ccc(NC(=S)NCCc2ccc(F)cc2)cc1	126	3	4	85*	1	-1	79*
Cc1nc(Nc2ccc(S(=O)(=O)N3CCCCC3C)cc2)c2nnn(Cc3ccccc3)c2n1 (configuration not stated)	0	1	6	68*	-2	-1	14	MPTP abs DR=i;MPTP counter DR=>80
COc1cccc(C=C2SC(=S)NC2=O)c1	/	6	-1	56*	4	-4	79*
Cc1ccc(S(=O)(=O)N(C)C)cc1NC(=S)NC(=O)C12CC3CC(CC(C3)C1)C2	475	4	7	60*	-4	-4	35*
O=C(COc1ccc(C(=O)c2ccccc2)cc1)Nc1cccnc1	318	0	-13	81*	14	-1	82*
CCc1ccc(-c2cc3c(=O)n(CC(=O)NCCCN4CCC(Cc5ccccc5)CC4)nc(C)n3n2)cc1	343	1	16	98*	55	6	-3	MPTP abs DR=3*;MPTP counter DR=>80
CCOC(=O)c1c(-c2ccccc2)csc1NC(=O)CSc1nnc(C)s1	i	4	-1	67*	4	1	46*
Cc1cc(N2CCNC[C@H]2C)ccc1N1C[C@@H](C)O[C@@H](C)C1	/	3	/	/	/	/	/
CC(C)C(=O)NC(c1ccc([N+](=O)[O-])cc1)c1c(O)ccc2ccccc12 (configuration not stated)	781	5	9	87*	1	0	77*
Cn1cc(CCOCc2ccccc2)c2ccccc21	/	2	/	/	/	/	/
Cc1ccc(C(=O)NC2CCCCN(Cc3ccc(Cl)cc3)C2=O)c(C)c1 (configuration not stated)	/	0	/	/	/	/	/
Cc1nn(-c2ccccc2)nc1C(=O)Nc1nnc(C(F)(F)F)s1	276	5	4	73*	-1	2	79*
Cc1ccccc1NC(=S)NC(NC(=O)c1ccccc1C)C(Cl)(Cl)Cl (configuration not stated)	98	5	-1	78*	2	2	88*
Cc1ccc(/C=N/NC(=O)c2ccc(N(C)S(=O)(=O)c3ccccc3)cc2)cc1	223	6	14	0	-17	10	/
CCC(C)Sc1cc(-c2nc3ccc(C)cn3c2NCc2ccccc2)ccc1OC (configuration not stated)	171	6	31	54*!	54	-1	105*
C=CCN1C(=O)[C@@H](CC(=O)NCc2cccs2)[C@]2(C(=O)OC)CCCCC=C12	/	6	/	/	/	/	/
O=C(Nc1cccc(Cl)c1)N(CCN1CCOCC1)Cc1ccccc1F	228	-5	0	79*	-4	0	77*
CC(C)(C)c1ccccc1OCCCCCNCCO	296	6	5	90*	3	-4	-15	MPTP abs DR=7.9*;MPTP counter DR=>80
CNC(=S)Nc1ccc([N+](=O)[O-])c(C)c1	204	0	-1	62*	-4	-1	78*
CCN(CC)c1ccc2nc3ccc(N)cc3[n+](-c3ccccc3)c2c1	/	3	16	54*	48	-6	24*
COc1cc(C=NN=c2sc3ccccc3n2C)ccc1OCCO	/	2	/	/	/	/	/
COc1ccc(C)cc1NC(=O)CCN1CCCC1	874	0	5	-1	-2	-1	/
Cc1ccc(-n2c(SCc3cccc4ccccc34)nnc2-c2ccccn2)cc1	/	3	/	/	/	/	/
CN(NC(=S)Nc1ccc(OC(F)F)cc1)C(=S)Nc1ccc(OC(F)F)cc1	219	4	11	84*	2	5	93*
NC(=O)c1ncn([C@@H]2O[C@H](C(=O)N[C@H](Cc3c[nH]c4ccccc34)C(=O)N3CCN(C(=O)C4CC4)CC3)[C@@H](O)[C@H]2O)n1	/	1	/	/	/	/	/
SMILES	T cell modulator	rCAG RNA binder	B2AR ag	MPTP inh	Granule exo inh	V-ATPase pH	Rh123 counter	others
O=C(Nc1nc2ncccn2c1-c1ccccc1)c1ccccc1	/	0	/	/	/	/	/
O=C(Nc1cc(Cl)cc(Cl)c1)N1CCCC1	319	3	-5	98*	1	2	93*
COC(=O)C1CN(CCc2ccccc2)CCS(=O)(=O)N1Cc1ccc(C(F)(F)F)cc1 (configuration not stated)	/	0	/	/	/	/	/
O=C(Nc1ccncc1)Nc1ccc(Cl)cc1Cl	375	3	-6	51*	10	-1	104*
Cc1cc(NS(=O)(=O)c2ccc(Nc3nc(-c4sc(N)nc4C)cs3)cc2)no1	194	/	4	-1	9	1	/
CCOC(=O)Nc1cc(=O)c([N+](=O)[O-])c(N)[nH]1	/	1	/	/	/	/	/
Cc1cc(O)c2c(c1)C(=O)c1cc(O)cc(O)c1C2=O	480	21	4	50*	4	-1	80*
N#Cc1cccc(NC(=O)Nc2cccs2)c1	277	5	-3	86*	4	0	106*
CCN(CC)CCCNC(=O)c1cc(-c2ccc(Cl)c(Cl)c2)on1	196	/	32	79*	5	-2	-5
O=C(NCCNC(=O)c1cc(OCC(F)(F)F)ccc1OCC(F)(F)F)Nc1cccc(C(F)(F)F)c1	412	-3	-4	72*	2	1	88*
Cc1ccccc1NC1=C/C(=N\S(=O)(=O)c2ccc(C(=O)O)cc2)c2ccccc2C1=O	93	32	17	7	-2	-4	/
O=C(Nc1ccc(Nc2ccccc2)cc1)c1ccc(Cl)c([N+](=O)[O-])c1	256	17	33	67*	99*	-1	64*
COc1cccc(CCN2CCC(CNS(=O)(=O)c3cc(-c4cc(C)no4)ccc3C)CC2)c1	287	-4	9	79*	24	-2	9	MPTP abs DR=6.8*;MPTP counter DR=24*
CC(C)C[C@@H]1COc2cc(Br)ccc2S(=O)(=O)N1Cc1cn(CCC2OCCCO2)nn1	/	4	/	/	/	/	/
Cc1cc(C)c(C#N)c(SCc2ccccc2C)n1	999	-2	-25	-1	-3	2	/
Cc1cccc(OCC(C)CN2CCC(C(O)(c3ccccc3)c3ccccc3)CC2)c1 (configuration not stated)	/	1	/	/	/	/	/
COCCCNC(=O)C[C@H]1C[C@@]2(C(=O)OC)C(=C[C@H](COCc3ccccc3)O[C@@H]2C)N(Cc2ccc3c(c2)OCO3)C1=O	/	1	/	/	/	/	/
